Measured values taken from ChEMBL document CHEMBL1128231, “Amphoteric drugs. 3. Synthesis and antiallergic activity of 3-[(5,11-dihydro[1]benzoxepino[4,3-b]pyridin-11-ylidene)piperidino]propionic acid derivatives and related compounds” (J Med Chem, 1995).

Key:
Rattus norvegicus [1] = experiment: Antiallergic activity was evaluated by inhibitory effect on 48/80-induced lethality in rats at a dose 0.1 (mg/kg, po); type: functional
How it was run: (§1)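 Male Wistar rats, 6 weeks old, fasted 24 h, n = 5. Survival beyond 2 h scored all-or-none; percent inhibition of lethality recorded at each oral dose.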

Rattus norvegicus [2] = experiment: Antiallergic activity was evaluated by inhibitory effect on 48/80-induced lethality in rats at a dose 1 (mg/kg, po); type: functional; how it was run: as §1
Rattus norvegicus [3] = experiment: Antiallergic activity was evaluated by inhibitory effect on compound 48/80-induced lethality in rats at a dose 10 (mg/kg, po); type: functional; how it was run: as §1
[4] = Octanol-buffer partition coefficient determined by dividing its equilibrium organic concentration by its aqueous concentration; type: physicochemical; details: octanol/water
How it was run: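 Sample dissolved at 10 µg/mL in Sørensen buffer pH 7.4; equal volumes buffer and 1-octanol shaken 24 h at 25 °C, centrifuged. Each phase quantified by HPLC (UV 254 nm, ODS column, 0.03 M phosphate pH 3.0–CH3CN 7:3). PCoct = organic/aqueous equilibrium concentration.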

[5] = target: Histamine H1 receptor (Mus musculus) (UniProt P70174); experiment: Ex vivo inhibition of [3H]mepyramine binding to mouse brain membrane H1 receptor after oral administration; type: functional, organism-based
Histamine H1 receptor (Mus musculus), sequence (P70174 whole entry): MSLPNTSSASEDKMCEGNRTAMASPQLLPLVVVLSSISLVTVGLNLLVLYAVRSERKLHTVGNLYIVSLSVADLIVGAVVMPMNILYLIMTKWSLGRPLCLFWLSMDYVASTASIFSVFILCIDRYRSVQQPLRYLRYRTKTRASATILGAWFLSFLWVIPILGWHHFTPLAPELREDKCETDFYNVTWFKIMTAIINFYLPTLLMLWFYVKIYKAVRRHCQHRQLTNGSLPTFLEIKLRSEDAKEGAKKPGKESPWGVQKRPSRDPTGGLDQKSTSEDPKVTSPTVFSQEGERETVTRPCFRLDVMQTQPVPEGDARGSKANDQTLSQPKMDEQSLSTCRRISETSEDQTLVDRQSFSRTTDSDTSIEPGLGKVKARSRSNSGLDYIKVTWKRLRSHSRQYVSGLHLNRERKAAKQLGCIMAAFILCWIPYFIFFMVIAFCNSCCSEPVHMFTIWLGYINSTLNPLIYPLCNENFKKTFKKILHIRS
How it was run: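 Male ICR mice (6 weeks, starved 24 h) dosed orally with compound or vehicle; brain taken 1 h later and homogenized in 40 volumes 50 mM phosphate buffer pH 7.4. Membranes incubated with [3H]mepyramine (final 2 nM), 25 °C, 30 min; filtered, scintillation counted.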

Mus musculus [6] = experiment: Inhibitory effect on histamine-induced increase in vascular permeability in mice upon oral administration; type: functional
How it was run: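 Male ICR mice (6 weeks, starved 20 h) dosed orally; 1 h later, under light ether, intradermal histamine dihydrochloride 2.5 µg/site plus saline after iv 0.2 mL 1% Evans blue. Killed 30 min later; extravasated dye extracted and assayed. ED50 from log-logit dose–percent inhibition, least squares, with 95% confidence limits.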

Mus musculus [7] = experiment: Tested for Hexobarbital-induced anesthesia in mice by measuring dose which produced 50% increase of the sleeping time upon oral administration; type: functional; details: read-out: ID50 (the source's name)
How it was run: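 Male ICR mice (5 weeks, starved 20–24 h) dosed orally; 1 h later hexobarbital 80 mg/kg ip. Sleeping time = duration of loss of righting reflex; responders show >50% increase over controls. ID50 from number responding at each dose by Litchfield–Wilcoxon, with 95% confidence limits.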

[8] = Selectivity as the ratio of ID50 value to that of ED50 value in mice.; type: functional
How it was run: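 Ratio B/A: B = oral ID50 for ex vivo [3H]mepyramine binding in mouse brain membranes (1 h post-dose); A = oral ED50 against histamine-induced skin vascular permeability in mice.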

Rattus norvegicus [9] = experiment: Antiallergic activity was evaluated by inhibitory effect on compound 48/80-induced lethality in rats at a dose 0.01 (mg/kg, po); type: functional; how it was run: as §1
Cavia porcellus [10] = experiment: Histamine induced in lethality in guinea pigs at 8 hr after oral dose of 0.02 mg/kg; type: functional
How it was run: (§2)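 Male Hartley guinea pigs, 6 weeks old, fasted 24 h, n = 10, dosed orally. Eight hours later histamine dihydrochloride given iv at a lethal dose of 1 mg/kg. Survival beyond 30 min scored all-or-none; percent inhibition of lethality reported.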

Cavia porcellus [11] = experiment: Histamine induced in lethality in guinea pigs at 8 hr after oral dose of 0.3 mg/kg; type: functional; how it was run: as §2
Cavia porcellus [12] = organism: Cavia porcellus; experiment: animal or person; details: po, 8 h, read-out: Inhibition

SMILES | Inhibition (Rattus norvegicus [1]) [%] | Inhibition (Rattus norvegicus [2]) [%] | Inhibition (Rattus norvegicus [3]) [%] | ID50 [5] [mg/kg] | ED50 (Mus musculus [6]) [mg/kg] | Selectivity [8] | Inhibition (Rattus norvegicus [9]) [%] | other results
O=C(O)CCN1CCC(=C2c3ccc(Cl)cc3OCc3cccnc32)CC1 | 0 | 80 | 100 |  |  |  |  | 
CN1CCC(=C2c3ccccc3OCc3cccnc32)CC1 | 0 | 100 |  | 0.2 | 0.011 | 18 |  | PCoct [4]: 28.4; ED50 (Mus musculus [7]): > 100 mg/kg
O=C(O)CCN1CCC(=C2c3cc(Cl)ccc3OCc3cccnc32)CC1 | 0 | 100 |  |  |  |  |  | 
O=C(O)CCN1CCC(=C2c3cc(F)ccc3OCc3cccnc32)CC1 | 0 | 20 | 100 |  |  |  |  | 
Cc1ccc2c(c1)OCc1cccnc1C2=C1CCN(CCC(=O)O)CC1 | 20 | 40 | 100 |  |  |  | 0 | 
O=C(O)CCN1CCC(=C2c3ccccc3OCc3ncccc32)CC1 | 40 | 100 |  | 3.4 | 0.01 | 340 | 0 | PCoct [4]: 0.56; ED50 (Mus musculus [7]): > 100 mg/kg
O=C(O)CCN1CCC(=C2c3cc([N+](=O)[O-])ccc3OCc3cccnc32)CC1 | 0 | 20 | 80 |  |  |  |  | 
CC(=O)c1ccc2c(c1)C(=C1CCN(CCC(=O)O)CC1)c1ncccc1CO2 | 0 | 20 | 100 |  |  |  |  | 
CC(CN1CCC(=C2c3ccc(F)cc3OCc3ncccc32)CC1)C(=O)O (configuration not stated) | 100 |  |  |  |  |  | 20 | 
CN1CCC(=C2c3ccccc3CC(=O)c3sccc32)CC1 [KETOTIFEN] |  |  |  | 0.65 | 0.23 | 2.8 |  | inhibition in vivo at 0.02 mg/kg (Cavia porcellus [10]): 10%
O=C(O)CCN1CCC(=C2c3ccccc3COc3ccccc32)CC1 | 60 | 100 |  | 0.062 | 0.0038 | 16 | 20 | PCoct [4]: 9.66; ED50 (Mus musculus [7]): 16 mg/kg
O=C(O)CCN1CCC(=C2c3ccc(F)cc3OCc3ncccc32)CC1 | 100 |  |  | 2.5 | 0.0037 | 680 | 40 | ED50 (Rattus norvegicus [3]): 0.034 mg/kg; inhibition in vivo at 0.3 mg/kg (Cavia porcellus [11]): 60%
COc1ccc2c(c1)OCc1cccnc1C2=C1CCN(CCC(=O)O)CC1 | 0 | 20 | 100 |  |  |  |  | 
O=C(O)CCN1CCC(=C2c3ccc(F)cc3OCc3cccnc32)CC1 | 40 | 100 |  | 14 | 0.025 | 560 | 0 | ED50 (Rattus norvegicus [3]): 0.29 mg/kg; inhibition in vivo at 0.3 mg/kg (Cavia porcellus [11]): 90%
COc1ccc2c(c1)OCc1ncccc1C2=C1CCN(CCC(=O)O)CC1 | 40 | 100 |  |  |  |  | 0 | 
CC(CC(=O)O)N1CCC(=C2c3ccc(F)cc3OCc3cccnc32)CC1 (configuration not stated) |  | 0 | 100 |  |  |  |  | 

SMILES | Inhibition (Rattus norvegicus [1]) [%] | Inhibition (Rattus norvegicus [2]) [%] | Inhibition (Rattus norvegicus [3]) [%] | ID50 [5] [mg/kg] | ED50 (Mus musculus [6]) [mg/kg] | Selectivity [8] | Inhibition (Rattus norvegicus [9]) [%] | other results
O=C(O)CCN1CCC(=C2c3cccc(Cl)c3OCc3cccnc32)CC1 | 0 | 60 | 100 |  |  |  |  | 
O=C(O)CCN1CCC(=C2c3ccc(Cl)cc3OCc3ncccc32)CC1 | 80 | 100 |  |  |  |  | 40 | 
O=C(O)CCN1CCC(=C2c3ccccc3OCc3cccnc32)CC1 | 0 | 100 |  | 19 | 0.012 | 1600 |  | PCoct [4]: 0.52; ED50 (Mus musculus [7]): > 100 mg/kg
O=C(O)CCN1CCC(=C2c3cccc([N+](=O)[O-])c3OCc3cccnc32)CC1 |  | 0 | 60 |  |  |  |  | 
CCOC(=O)N1CCC(=C2c3ccc(Cl)cc3CCc3cccnc32)CC1 [LORATADINE] |  |  |  |  | 0.21 |  |  | inhibition in vivo at 0.3 mg/kg (Cavia porcellus [11]): 80%
CC(CN1CCC(=C2c3ccc(F)cc3OCc3cccnc32)CC1)C(=O)O (configuration not stated) | 60 | 100 |  | 2.3 | 0.011 | 210 | 20 | 
COc1ccc2c(c1)C(=C1CCN(CCC(=O)O)CC1)c1ncccc1CO2 | 20 | 60 | 80 |  |  |  | 0 | 
Cc1ccc(/C(=C\CN2CCCC2)c2cccc(/C=C/C(=O)O)n2)cc1 [ACRIVASTINE] |  |  |  | > 300 | 0.63 | >480 |  | ED50 (Rattus norvegicus [3]): 3.3 mg/kg; inhibition in vivo at 0.16 mg/kg (Cavia porcellus [12]): 0%
O=C(O)CCN1CCC(=C2c3cccc(F)c3OCc3cccnc32)CC1 | 20 | 100 |  |  |  |  | 0 | 
CN1CCC(=C2c3ccccc3OCc3ncccc32)CC1 | 0 | 100 |  | 0.49 | 0.025 | 20 |  | PCoct [4]: 54.3; ED50 (Mus musculus [7]): 9.9 mg/kg
O=C(O)CCN1CCC(=C2c3ccc(Br)cc3OCc3cccnc32)CC1 | 40 | 60 | 100 |  |  |  | 0 | 
O=C(O)CCN1CCC(=C2c3cc(C(=O)O)ccc3OCc3cccnc32)CC1 |  | 0 | 20 |  |  |  |  | 
CN1CCC(=C2c3ccccc3COc3ccccc32)CC1 | 0 | 60 | 100 | 0.77 | 0.035 | 22 |  | ED50 (Mus musculus [7]): 0.73 mg/kg
O=C(O)CCN1CCC(=C2c3cc(F)ccc3OCc3ncccc32)CC1 | 60 | 100 |  |  |  |  | 0 | 
Cc1ccc2c(c1)OCc1ncccc1C2=C1CCN(CCC(=O)O)CC1 | 20 | 60 | 100 |  |  |  | 0 | 
